Screens deposited in PubChem by Broad Institute.
RAD52 anneal inh: blocks human RAD52 DNA annealing; P43351; recombinant RAD52 DNA annealing, FRET fluorescence; inhibition, % at 18.7 µM; 360,000 tested, 0.46% active; AID 651710;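 active = every replicate showing at least 50% inhibition; inconclusive = mean inhibition at least 50% but not in every replicate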
PglD DTNB: PglD (C. jejuni) enzyme inhibition. 360,000 tested, 0.098% active. purified PglD enzyme, DTNB colorimetric CoA detection. inhibition, % at 12.5 µM; in the data active = inhibition above about 16%, passing the limit was not always enough; inconclusive = no clear call, values can overlap the other calls
RAD54 inh: RAD54 (human) branch migration inhibition; inhibition, % at 10.4 µM; RAD54 Holliday junction branch migration, FAM/BHQ fluorescence; 360,000 tested, 0.14% active; Q92698;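 active = mean normalized replicate activity at least 40 and at least half of replicates scoring 40 or more; inconclusive = only one of the two criteria met; inactive = mean below 40 and under half of replicates reaching 40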;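 also: inhibitors cause a drop in the FAM fluorescence signal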
Target sequence (Q92698 whole entry, looked up): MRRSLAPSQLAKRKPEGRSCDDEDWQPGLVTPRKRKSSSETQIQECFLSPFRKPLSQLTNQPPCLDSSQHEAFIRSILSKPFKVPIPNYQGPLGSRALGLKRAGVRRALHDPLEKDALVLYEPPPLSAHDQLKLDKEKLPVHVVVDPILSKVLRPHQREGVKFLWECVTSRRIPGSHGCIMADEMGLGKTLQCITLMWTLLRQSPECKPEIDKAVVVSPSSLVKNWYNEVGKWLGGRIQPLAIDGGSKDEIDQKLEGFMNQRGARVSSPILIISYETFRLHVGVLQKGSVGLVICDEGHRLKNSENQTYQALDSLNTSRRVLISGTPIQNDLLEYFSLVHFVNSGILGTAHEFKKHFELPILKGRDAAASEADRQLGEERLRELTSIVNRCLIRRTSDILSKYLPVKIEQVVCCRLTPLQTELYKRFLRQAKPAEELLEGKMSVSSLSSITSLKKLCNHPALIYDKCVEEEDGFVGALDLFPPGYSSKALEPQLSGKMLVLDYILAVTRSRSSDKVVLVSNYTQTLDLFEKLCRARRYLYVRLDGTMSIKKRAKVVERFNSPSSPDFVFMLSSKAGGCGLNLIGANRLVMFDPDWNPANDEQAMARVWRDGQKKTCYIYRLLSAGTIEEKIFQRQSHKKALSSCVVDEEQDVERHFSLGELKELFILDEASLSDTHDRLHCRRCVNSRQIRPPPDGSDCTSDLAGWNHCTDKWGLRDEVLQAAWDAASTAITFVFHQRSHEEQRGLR
Cneo AK release: causes C. neoformans cell lysis | adenylate kinase release luminescence, 4 h; normalised: neutral wells 0, clomiphene wells 100 | lysis activity, % at 15 µM | 360,000 tested, 0.2% active;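 active = mean lysis activity across replicates of at least 80%, whatever share of replicates individually reach that level; inactive = mean lysis activity below 80%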
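Test system: log-phase Cryptococcus neoformans yeast cells; Quantity: yeast cell density of 5 × 10^6 cells/mL; Buffer or medium: YPD; Doses: single compound concentration per well; Timing: 4 h at 37 °C static, read 1 h later; Measured by: AK luminescence; Read-out basis: lysis from increased AK signal; Control set: Clomiphene as positive control.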
Ecoli rRNA inh: selective bacterial rRNA inhibition in E. coli; E. coli WT GFP vs humanized-ribosome RFP mutants, fluorescence, 24 h; active compounds read low; DMSO median 0, no signal -100; GFP signal change (wild-type ribosome), % (no concentration beside the values); 350,000 tested, 1.6% active;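 active = significant combined selectivity score with lowered wild-type GFP, culture density cut under 30%, mutant RFP and density less affected; inactive = any of these conditions unmet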
AID977621: wild-type E. coli growth inhibition versus H69 humanized strain – H69 mutant RFP, wild-type GFP, cherry-pick, dose response. fluorescence, 24 h. activity change, negative = inhibition at 50 µM. AID 977621. 1,900 tested, under 10 active. shares compounds with Ecoli rRNA inh;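 active = Wild-type ribosome reporter drop at least double the humanized mutant ribosome reporter drop, growth loss under a set limit; inconclusive = no clear call, values can overlap the other calls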;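 also: wild-type GFP and H69 mutant RFP strains grown together 50/50 in each well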
AID977628: growth of wild-type and h24-humanized E. coli strains – h24 mutant RFP vs wild-type GFP, cherry-pick, dose response; 1,900 tested, under 10 active; AID 977628; E. coli WT GFP strain growth, fluorescence, 24 h; activity change, negative = inhibition at 50 µM; shares compounds with Ecoli rRNA inh;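 active = compound lowering the normal-ribosome reporter at least twice as much as the humanized-ribosome reporter, growth loss under a set limit; inconclusive = no clear call, values can overlap the other calls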;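 also: wild-type GFP and h24 humanized RFP strains co-cultured 1 to 1 per well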
Of the large screens only hits and unclear results are named; the others gave an inactive call (follow-up assays come after a bar, where shown). Rows were chosen to be rich in hits. Some 1.9% of all compounds tested hit in one or more screens of this group.

Cc1ccc(NC(=O)CN(C)S(=O)(=O)c2cccc3cccnc23)cc1F	Ecoli rRNA inh -27.7 | AID977621 inactive
COCCCN1C(=O)[C@@]2(Cc3ccccc31)c1ccccc1C(=O)N(Cc1ccccc1)[C@H]2c1ccc(CO)cc1	none (no result: Ecoli rRNA inh)
CCCn1c(C(C)Nc2nc(-c3ccc(C)cc3)cs2)nc2ccccc21 (stereo not given)	Ecoli rRNA inh -15.5 | AID977621 inactive | AID977628 inactive
CO[C@@H]1CN(C)C(=O)c2cc(NC(C)=O)ccc2OC[C@@H](C)N(C(=O)c2ccncc2)C[C@H]1C	none
COc1ccc(CN2CCNC(=O)C2CC(=O)NC2CCCC2)c(C)c1C (stereo not given)	none
O=C(C[C@@H]1CC[C@@H]2[C@H](COC[C@H](O)CN2C(=O)Nc2ccc(Cl)cc2)O1)N1CCCCC1	Ecoli rRNA inh -21.9 | AID977628 inconclusive
CN(CCOc1ccccc1)S(=O)(=O)c1ccccc1C#N	Ecoli rRNA inh -22.1 | AID977621 inactive | AID977628 inactive
O=C(Cn1c(C(=O)NCc2ccco2)cc2sccc21)c1ccccc1	Ecoli rRNA inh -23.4 | AID977621 inactive | AID977628 inconclusive
CN(C)CCCNc1nc2cc(-c3cncnc3)sc2c(=O)n1C	none (no result: Ecoli rRNA inh)
O=C(c1ccc2c(c1)CCN2S(=O)(=O)c1ccccc1)N1CCN(c2ccccc2)CC1	Ecoli rRNA inh -25.5 | AID977628 inconclusive
CCn1cc(/C=N/O)c(C)n1	none (no result: RAD52 anneal inh, Ecoli rRNA inh)
COc1ccc(NC(=O)N(C)C[C@H]2OCCCC[C@@H](C)Oc3ccc(NS(=O)(=O)c4cccs4)cc3C(=O)N([C@H](C)CO)C[C@@H]2C)cc1	none
COc1ccccc1NS(=O)(=O)c1cc(N/C(=N/S(=O)(=O)c2ccccc2)c2ccc(F)cc2)ccc1Cl	none
CCCCc1cc2c(cc1NC(=O)CN1CCCCC1)OCCO2	Ecoli rRNA inh -18.4 | AID977628 inactive
Cc1nn(S(=O)(=O)c2ccc(Cl)cc2)c(C)c1Sc1ccc([N+](=O)[O-])cc1	Ecoli rRNA inh -27.9 | AID977621 inactive
CC(=O)N(C)C[C@H]1Oc2ccc(N(C)C)cc2C(=O)N(C)C[C@H]1C	none (no result: RAD52 anneal inh, PglD DTNB, RAD54 inh, Cneo AK release)
COc1ccc(NC(=O)Nc2cccc3c2O[C@H](CN(C)S(=O)(=O)c2ccc(Cl)cc2)[C@H](C)CN([C@H](C)CO)C3=O)cc1	none | AID977621 inactive | AID977628 inconclusive
C[C@@H]1CN([C@@H](C)CO)C(=O)c2cc(NC(=O)Nc3cccc4ccccc34)ccc2O[C@@H](C)CCCCO[C@@H]1CN(C)C	none (no result: RAD52 anneal inh, PglD DTNB, RAD54 inh, Cneo AK release) | AID977621 inactive | AID977628 inconclusive
CC(C)N(C)Cc1cn(C)nc1-c1ccc(Oc2ccccc2)cc1	none
C[C@H](CO)N1C[C@H](C)[C@@H](CN(C)C(=O)c2ccc(F)cc2)OCc2ccccc2-c2c(n(C)c3ccccc23)C1=O	none (no result: RAD52 anneal inh, PglD DTNB, RAD54 inh, Cneo AK release)
C[C@@H]1CN([C@H](C)CO)C(=O)c2cc(-c3ccccc3)cnc2O[C@@H]1CN(C)C(=O)c1cccnc1	none (no result: PglD DTNB, RAD54 inh, Cneo AK release)
CC(C)OCCCNC(=O)c1ccc(CS(=O)(=O)c2cccc(C(F)(F)F)c2)o1	Ecoli rRNA inh -19.2 | AID977621 inactive | AID977628 inconclusive
O=C(O)C[C@H]1C[C@@H]2c3cc(NC(=O)Nc4ccc(F)cc4)ccc3O[C@@H]2[C@H](CO)O1	none
CN(C)c1ccc(CN(C(=O)/C=C/c2ccccc2Cl)C2CCS(=O)(=O)C2)cc1 (stereo not given)	none
COc1ccc(NC(=S)N2CCC(Cc3ccccc3)CC2)cc1OC	none
COCc1cc(C)nc(SCC[N+](C)(C)CC(=O)c2ccc(Br)cc2)c1C#N	Ecoli rRNA inh -30.0 (no result: PglD DTNB, RAD54 inh, Cneo AK release) | AID977628 inactive
C[C@@H]1CN([C@H](C)CO)C(=O)c2cccc(NC(=O)c3ccncc3)c2O[C@@H]1CN(C)S(=O)(=O)c1ccc(Cl)cc1	Ecoli rRNA inh -23.0 | AID977628 inconclusive
O=C(NCc1ccccc1Cl)c1ccc2c(c1)SC1=NS(=O)(=O)CCN12	Ecoli rRNA inh -20.3 (no result: PglD DTNB, RAD54 inh, Cneo AK release) | AID977621 inactive | AID977628 inactive
COc1ccc(C[C@H]2CCn3cc(nn3)COC[C@H](CC(C)C)NC2=O)cc1	none (no result: PglD DTNB, RAD54 inh)
O=C(O)c1cc(-n2nnnc2SCc2ccccc2F)ccc1Cl	none (no result: PglD DTNB, RAD54 inh, Cneo AK release)
CNC[C@H]1OCCCC[C@@H](C)Oc2ccc(NC(=O)Nc3cccc4ccccc34)cc2C(=O)N([C@@H](C)CO)C[C@H]1C	Ecoli rRNA inh -24.6 | AID977628 inconclusive
O=C(NCC1CC1)[C@H]1[C@H](CO)[C@H]2Cn3c(ccc(-c4cncnc4)c3=O)[C@H]2N1C(=O)NC1CCCC1	none
CO[C@H]1CN(C)C(=O)c2cc(NC(=O)Nc3cc(Cl)cc(Cl)c3)ccc2OC[C@@H](C)NC[C@H]1C	none (no result: RAD52 anneal inh, PglD DTNB, RAD54 inh, Cneo AK release)
C[C@@H]1CCCCO[C@@H](CN(C)C)[C@@H](C)CN([C@@H](C)CO)C(=O)c2cc(NC(=O)Nc3cccc4ccccc34)ccc2O1	none | AID977621 inactive | AID977628 inconclusive
CCc1nnc(NS(=O)(=O)c2ccc(NC(=O)c3cc(Cl)ccc3[N+](=O)[O-])cc2)s1	Ecoli rRNA inh -20.9 | AID977621 inactive
C/C=C/c1ccc2c(c1)O[C@@H](CN(C)C(=O)C1CCC1)[C@@H](C)CN([C@@H](C)CO)S2(=O)=O	none (no result: RAD52 anneal inh, PglD DTNB, RAD54 inh, Cneo AK release)
O=C(CSc1ccccc1)NCCCc1ccccc1	Ecoli rRNA inh -23.1 | AID977621 inactive | AID977628 inconclusive
Cc1ccc(-n2cc(CNCCN3CCOC3=O)c(-c3ccc(F)cc3)n2)cc1	Ecoli rRNA inh -18.3 | AID977621 inactive | AID977628 inconclusive
CS(=O)(=O)c1ccc(C(=O)Nc2nc(-c3ccco3)c(-c3ccco3)s2)cc1	Ecoli rRNA inh -19.0 | AID977621 inactive | AID977628 inconclusive
O=[N+]([O-])c1ccccc1Oc1ccc(Cl)c2cccnc12	Ecoli rRNA inh -29.4 (no result: PglD DTNB, RAD54 inh, Cneo AK release) | AID977621 inactive
CCN(CC)CC(=O)Nc1sc2c(c1C(=O)c1ccccc1OC)CCC2	Ecoli rRNA inh -21.8 (no result: PglD DTNB, RAD54 inh, Cneo AK release) | AID977621 inactive | AID977628 inactive
C[C@H](CO)N1C[C@H](C)[C@H](CN(C)S(=O)(=O)c2cn(C)cn2)Oc2ccc(NC(=O)Nc3ccccc3)cc2C1=O	none
CCc1nnc(NS(=O)(=O)c2ccc(NC(=O)c3cccc4ccccc34)cc2)s1	Ecoli rRNA inh -18.9 | AID977621 inactive | AID977628 inconclusive
C=CCN(CC=C)CC(O)Cn1c2ccccc2c2ccccc21 (stereo not given)	Ecoli rRNA inh -20.6 (no result: PglD DTNB, RAD54 inh, Cneo AK release) | AID977621 inactive | AID977628 inconclusive
